This note sets out measurements from ChEMBL document CHEMBL1149648, “Norcantharimides, synthesis and anticancer activity: Synthesis of new norcantharidin analogues and their anticancer evaluation” (2007).

Where only a bound is given, the exact number is not on record here.

Type in all cases: functional
The subject of one experiment is NCI-H460. Nature of the experiment: Cytotoxicity against human H460 cells at 100 uM after 72 hrs by MTT assay. As to conditions: NCI-H460, 72 h. Put shortly: (§1)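 Log-phase cells in DMEM with 10% FBS (37 °C, 5% CO2) were plated in duplicate at 2500–4000 cells/well. Agent was added 24 h later at a fixed final concentration of 100 µM and left for 72 h continuous exposure. Read-out was MTT absorbance at 540 nm, expressed as percent growth inhibition, where 100% means total growth inhibition.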

The test system of the next experiment is DU-145. Put plainly: Cytotoxicity against human DU145 cells at 100 uM after 72 hrs by MTT assay. Conditions: DU-145, 72 h. Put shortly: as §1
Another experiment deals with HT-29. Put plainly: Cytotoxicity against human HT29 cells at 100 uM after 72 hrs by MTT assay. As to conditions: HT-29, 72 h. In short, it runs like this: as §1
The nature of experiment [1]: Cytotoxicity against human SJG2 cells at 100 uM after 72 hrs by MTT assay. As to conditions: SJ-G2, 72 h. Put shortly: as §1
Experiment [2] can be described thus: Cytotoxicity against human BE2C cells at 100 uM after 72 hrs by MTT assay. As to conditions: BE(2)-C. Put shortly: as §1
The test system of a further experiment is SW480. Put plainly: Cytotoxicity against human SW480 cells at 100 uM after 72 hrs by MTT assay. As to conditions: SW480, 72 h. In short, it runs like this: as §1
The next experiment relates to A2780. Put plainly: Cytotoxicity against human A2780 cells at 100 uM after 72 hrs by MTT assay. Conditions: A2780, 72 h. In short, it runs like this: as §1
The test system of another experiment is A-431. Put plainly: Cytotoxicity against human A431 cells at 100 uM after 72 hrs by MTT assay. As to conditions: A-431, 72 h. In short, it runs like this:
as §1

In a further experiment the test system is MCF7. Nature of the experiment: Cytotoxicity against human MCF7 cells at 100 uM after 72 hrs by MTT assay. As to conditions: MCF7, 72 h. Put shortly:
as §1

`O=C1[C@@H]2[C@H](C(=O)N1CCCCCCO)[C@@H]1CC[C@H]2O1`: the inhibition at 100 µM in the experiment with NCI-H460 is 14%; with DU-145, under 10%; in the experiment with HT-29, 21%; in [1], 12%; in experiment [2] it was 22%; in the experiment with SW480, 16%. Besides, the inhibition at 100 µM in the experiment on A2780 turned out to be 18%; in the experiment with A-431, 6%; in the experiment on MCF7, 51%.
For the molecule `CC(CO)N1C(=O)[C@@H]2[C@H](C1=O)[C@@H]1CC[C@H]2O1` (some centres not stated), the inhibition at 100 µM (in the experiment with NCI-H460; in the experiment with DU-145; with HT-29; in experiment [1]; in [2]; in the experiment with SW480) was under 10% throughout. Also, the inhibition at 100 µM in the experiment on A2780, in the experiment on A-431 and in the experiment with MCF7 was under 10% each time.
In the case of `CCC(CO)N1C(=O)[C@@H]2[C@H](C1=O)[C@@H]1CC[C@H]2O1` (some centres not stated), the inhibition at 100 µM (with NCI-H460; in the experiment on DU-145; in the experiment with HT-29; in experiment [1]; in experiment [2]; with SW480) was under 10% each time. In addition, the inhibition at 100 µM in the experiment with A2780, with A-431 and in the experiment with MCF7 was under 10% each time.
For the molecule `O=C1[C@@H]2[C@H](C(=O)N1CCN1CCOCC1)[C@@H]1CC[C@H]2O1`, the inhibition at 100 µM (in the experiment with NCI-H460; in the experiment with DU-145; in the experiment with HT-29; in [1]; in [2]; with SW480) was under 10% in each case. Moreover, the inhibition at 100 µM with A2780, in the experiment on A-431 and in the experiment with MCF7 was under 10% in each case.
Turning to `O=C1[C@@H]2[C@H](C(=O)N1CCCN1CCOCC1)[C@@H]1CC[C@H]2O1`, the inhibition at 100 µM (in the experiment on NCI-H460; in the experiment on DU-145; in the experiment on HT-29; in experiment [1]; in experiment [2]; in the experiment on SW480) was under 10% each time. Further, the inhibition at 100 µM in the experiment with A2780, with A-431 and in the experiment on MCF7 was under 10% each time.
With `O=C1[C@@H]2[C@H](C(=O)N1c1ccc([N+](=O)[O-])cc1)[C@@H]1CC[C@H]2O1`, the inhibition at 100 µM in the experiment on NCI-H460 came out at 37%; in the experiment on DU-145, 13%; with HT-29, 60%; in experiment [1], 23%; in [2], 45%; in the experiment with SW480, 44%. For the same molecule, the inhibition at 100 µM is 53% in the experiment with A2780, 13% in the experiment on A-431 and over 100% in the experiment on MCF7.
With `O=C(O)c1ccc(N2C(=O)[C@@H]3[C@H](C2=O)[C@@H]2CC[C@H]3O2)cc1`, the inhibition at 100 µM (with NCI-H460; in the experiment with DU-145; in the experiment with HT-29; in [1]; in experiment [2]; in the experiment with SW480) was under 10% throughout. In addition, the inhibition at 100 µM with A2780, in the experiment on A-431 and in the experiment on MCF7 was under 10% in each case.
With `O=C1[C@@H]2[C@H](C(=O)N1CCCN1C(=O)[C@@H]3[C@H](C1=O)[C@@H]1CC[C@H]3O1)[C@@H]1CC[C@H]2O1`, the inhibition at 100 µM came out at 18% with NCI-H460; 13% with DU-145; 10% in the experiment with HT-29; 10% in experiment [1]; 10% in [2]; 16% with SW480. The inhibition at 100 µM came to 31% in the experiment with A2780, 10% in the experiment on A-431 and 52% in the experiment with MCF7.
In the case of `CCCCCCCCCCCCCCN1C(=O)[C@@H]2[C@H](C1=O)[C@@H]1CC[C@H]2O1`, the GI50 was determined as 66 µM in the experiment with NCI-H460; 73 µM in the experiment on DU-145; 19 µM in the experiment with HT-29; 49 µM in [1]; 50 µM in [2]; 52 µM in the experiment on SW480. Moreover, the GI50 in the experiment with A2780 stood at 35 µM; in the experiment with A-431, 47 µM; in the experiment on MCF7, 43 µM.
For the molecule `COc1ccc(CN2C(=O)[C@@H]3[C@H](C2=O)[C@@H]2CC[C@H]3O2)cc1`, the inhibition at 100 µM in the experiment with NCI-H460 was 23%; in the experiment with DU-145, under 10%; in the experiment with HT-29, 45%; in [1], 11%; in experiment [2], 29%; in the experiment on SW480, 24%. In addition, the figures for the inhibition at 100 µM in the experiment on A2780, in the experiment with A-431 and in the experiment on MCF7 were 20%, 14% and 64%, respectively.
As to `O=C1[C@@H]2[C@H](C(=O)N1CCCCCCCCCCCCN1C(=O)[C@@H]3[C@H](C1=O)[C@@H]1CC[C@H]3O1)[C@@H]1CC[C@H]2O1`, the GI50 in the experiment with NCI-H460 worked out at 31 µM; with DU-145, 60 µM; in the experiment with HT-29 it was 8.3 µM; in [1], 43 µM; in experiment [2], 17 µM; in the experiment on SW480, 24 µM. For the same molecule, the values for the GI50 in the experiment on A2780, in the experiment with A-431 and in the experiment with MCF7 were 19 µM, 18 µM and 18 µM, respectively.
For `O=C1[C@@H]2[C@H](C(=O)N1N1CCOCC1)[C@@H]1CC[C@H]2O1`, the inhibition at 100 µM in the experiment on NCI-H460 was 18%; with DU-145, 3%; in the experiment with HT-29, 29%; in experiment [1], 3%; in experiment [2], 39%; in the experiment with SW480 it was 29%. The inhibition at 100 µM in the experiment with A2780 stood at 7%; in the experiment on A-431, 30%; in the experiment on MCF7, 12%.
For `CC(C)(CO)N1C(=O)[C@@H]2[C@H](C1=O)[C@@H]1CC[C@H]2O1`, the inhibition at 100 µM (with NCI-H460; in the experiment on DU-145; in the experiment on HT-29; in [1]; in experiment [2]; with SW480) was under 10% in each case. For the same molecule, the inhibition at 100 µM in the experiment with A2780, in the experiment on A-431 and in the experiment on MCF7 was under 10% each time.
As to `CCN1C(=O)[C@@H]2[C@H](C1=O)[C@@H]1CC[C@H]2O1`, the inhibition at 100 µM (in the experiment with NCI-H460; in the experiment on DU-145; in the experiment on HT-29; in [1]; in experiment [2]; in the experiment with SW480) was under 10% throughout. Moreover, the inhibition at 100 µM in the experiment on A2780, in the experiment on A-431 and in the experiment with MCF7 was under 10% each time.
For the molecule `O=C1[C@@H]2[C@H](C(=O)N1c1ccc(O)cc1)[C@@H]1CC[C@H]2O1`, the inhibition at 100 µM was 12% in the experiment on NCI-H460; under 10% in the experiment with DU-145; 47% in the experiment on HT-29; 44% in [1]; 14% in experiment [2]; 21% with SW480. Moreover, the inhibition at 100 µM was 15% in the experiment on A2780, 27% in the experiment on A-431 and 22% in the experiment with MCF7.
Take `O=C(O)CCCN1C(=O)[C@@H]2[C@H](C1=O)[C@@H]1CC[C@H]2O1`: the inhibition at 100 µM (in the experiment on NCI-H460; in the experiment on DU-145; in the experiment with HT-29; in [1]; in experiment [2]; in the experiment with SW480) was under 10% each time. In addition, the inhibition at 100 µM in the experiment on A2780, with A-431 and with MCF7 was under 10% each time.
On to `O=C(O)CCCCCN1C(=O)[C@@H]2[C@H](C1=O)[C@@H]1CC[C@H]2O1`, for which the inhibition at 100 µM was 12% in the experiment on NCI-H460; 12% with DU-145; 14% in the experiment on HT-29; under 10% in [1]; 22% in experiment [2]; 11% in the experiment on SW480. For the same molecule, the results for the inhibition at 100 µM with A2780, in the experiment with A-431 and in the experiment with MCF7 were 52%, 11% and 47%, respectively.
In the case of `O=C1[C@@H]2[C@H](C(=O)N1c1ccccc1)[C@@H]1CC[C@H]2O1`, the inhibition at 100 µM was 50% in the experiment on NCI-H460; 24% in the experiment with DU-145; 63% in the experiment with HT-29; 42% in [1]; 54% in experiment [2]; 78% in the experiment on SW480. Besides, the inhibition at 100 µM is 90% with A2780, 25% in the experiment with A-431 and over 100% in the experiment on MCF7.
